According to ChEMBL document CHEMBL2424583, “Structure-activity relationship and in vitro and in vivo evaluation of the potent cytotoxic anti-microtubule agent N-(4-methoxyphenyl)-N,2,6-trimethyl-6,7-dihydro-5H-cyclopenta[d]pyrimidin-4-aminium chloride and its analogues as antitumor agents” (J Med Chem, 2013):
pEC50, pIC50: −log10 of the molar value. Activity calls are given as the source filed them. No cut-off for these calls is given here.

Assays:
[1] = Induction of microtubule depolymerization in rat A10 cells after 18 hrs by indirect immunofluorescence assay; format: cell-based
Method in brief: (§1)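 A-10 cells were exposed to vehicle or compound for 18 h, fixed, and microtubules were visualized by indirect immunofluorescence. EC50 is the concentration causing about 50% microtubule loss, from at least three independent experiments.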

MDA-MB-435 = assay: Cytotoxicity against human MDA-MB-435 cells assessed as growth inhibition after 48 hrs by SRB assay; format: functional, cell-based; conditions: MDA-MB-435, 48 h
A10 [2] = assay: Induction of microtubule depolymerization in rat A10 cells up to 10 uM after 18 hrs by indirect immunofluorescence assay; format: cell-based; method in brief: as §1
A10 [3] = assay: Induction of microtubule depolymerization in rat A10 cells up to 40 uM after 18 hrs by indirect immunofluorescence assay; format: cell-based; method in brief: as §1
Tubulin (Sus scrofa) = Tubulin (Sus scrofa) (UniProt P02554+P02550); assay: Displacement of [3H]-colchicine from pig brain tubulin at 1 uM after 10 mins by scintillation counting analysis relative to control
Sequence of Tubulin (Sus scrofa) (P02550 whole entry, looked up): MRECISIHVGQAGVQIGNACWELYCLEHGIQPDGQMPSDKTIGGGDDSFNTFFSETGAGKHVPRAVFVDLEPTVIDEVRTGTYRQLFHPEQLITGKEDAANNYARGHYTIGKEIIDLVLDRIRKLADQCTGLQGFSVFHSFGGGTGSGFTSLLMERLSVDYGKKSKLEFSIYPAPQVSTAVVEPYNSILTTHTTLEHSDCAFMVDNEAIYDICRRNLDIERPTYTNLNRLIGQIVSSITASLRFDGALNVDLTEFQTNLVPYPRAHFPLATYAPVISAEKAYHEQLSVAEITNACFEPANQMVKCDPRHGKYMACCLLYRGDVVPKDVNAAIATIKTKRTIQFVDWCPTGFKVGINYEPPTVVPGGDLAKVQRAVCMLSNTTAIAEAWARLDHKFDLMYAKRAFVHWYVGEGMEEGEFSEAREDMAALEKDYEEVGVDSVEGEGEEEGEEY
Sequence of Tubulin (Sus scrofa) (P02554 whole entry, looked up): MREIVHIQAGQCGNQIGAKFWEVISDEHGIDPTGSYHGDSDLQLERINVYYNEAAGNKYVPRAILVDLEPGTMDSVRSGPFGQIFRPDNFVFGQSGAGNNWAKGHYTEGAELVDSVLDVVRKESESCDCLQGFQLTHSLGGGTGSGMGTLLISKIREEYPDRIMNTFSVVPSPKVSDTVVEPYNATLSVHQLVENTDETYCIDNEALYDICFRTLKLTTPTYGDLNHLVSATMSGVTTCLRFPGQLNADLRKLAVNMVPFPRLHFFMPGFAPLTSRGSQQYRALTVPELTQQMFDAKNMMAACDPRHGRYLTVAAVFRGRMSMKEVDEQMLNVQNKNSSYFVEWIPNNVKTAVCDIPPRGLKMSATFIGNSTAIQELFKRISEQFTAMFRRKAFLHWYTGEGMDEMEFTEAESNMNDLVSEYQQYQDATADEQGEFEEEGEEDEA

SMILES	pEC50 [1]	pIC50 (MDA-MB-435)	Activity (A10 [2])	Activity (A10 [3])	inhibition (Tubulin (Sus scrofa)) [%]
CN(c1ccc(Cl)cc1)c1ncnc2c1CCC2	–	–	inactive	–	–
CSc1ccc(N(C)c2nc(C)nc3c2CC(C)C3)cc1 (racemic)	7.19	7.81	–	–	–
Cc1nc2c(c(N(C)c3cccc(Br)c3)n1)CC(C)C2 (racemic)	4.82	5.82	–	–	–
CSc1ccc(N(C)c2ncnc3c2CCC3)cc1	6.17	7.37	–	–	–
COc1ccc(N(C)c2nc(C)nc3c2C(C)CC3)cc1 (racemic)	7.33	7.73	–	–	–
C=CC1Cc2nc(N)nc(N(C)c3ccc(OC)cc3)c2C1 (racemic)	6.05	6.69	–	–	–
COc1ccccc1N(C)c1nc(N)nc2c1CCC2	–	< 6.00	inactive	–	–
C=CC1Cc2nc(C)nc(N(C)c3ccc(OC)cc3)c2C1 (racemic)	6.85	7.14	–	–	–
COc1cccc(N(C)c2nc(N)nc3c2CCC3)c1	–	< 6.00	inactive	–	–
COc1ccc(Nc2nc(N)nc3c2CC(C)C3)cc1 (racemic)	–	< 5.00	–	inactive	–
Cc1ccc(N(C)c2ncnc3c2CCC3)cc1	–	–	inactive	–	–
COc1ccc(N(C)c2nc(N)nc3c2CC(C)C3)cc1 (racemic)	6.84	7.52	–	–	–
COc1ccc(/C=C\c2cc(OC)c(OC)c(OC)c2)cc1O [COMBRETASTATIN A4]	8.15	–	–	–	80
Cc1nc2c(c(N(C)c3ccc(Cl)cc3)n1)CC(C)C2 (racemic)	–	5.64	–	inactive	–

The next lines start with results.

pEC50 [1]	SMILES	pIC50 (MDA-MB-435)	Activity (A10 [2])	Activity (A10 [3])	inhibition (Tubulin (Sus scrofa)) [%]
4.98	Cc1ccc(N(C)c2nc(C)nc3c2CCC3)cc1	6.44	–	–	–
6.14	CCOc1ccc(N(C)c2ncnc3c2CCC3)cc1	7.31	–	–	–
6.83	CCOc1ccc(N(C)c2nc(N)nc3c2CCC3)cc1	7.69	–	–	–
6.96	COc1ccc(N(C)c2nc(N)nc3c2CCC3)cc1	7.78	–	–	–
7.19	CCOc1ccc(N(C)c2nc(C)nc3c2CCC3)cc1	7.82	–	–	–
6.18	COc1ccc(N(C)c2ncnc3c2CCC3)cc1	7.37	–	–	–
